The test system of assay [1] is Rattus norvegicus. Kind of assay: Percentage of animals emitting >80% of lever presses in rats at 8.0 mg/kg dose. Format: functional. Summed up:
(§1)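 Male Sprague–Dawley rats (200–220 g) in a two-lever, FR50 food-reinforced task. Rats were trained to discriminate saline from LSD tartrate (0.08 mg/kg), DOI HCl (0.4 mg/kg) or LY293284 (0.025 mg/kg) in 15-min sessions. %SDL is the share of rats making over 80% of presses on the drug lever. %D is the share failing to make 50 presses within 15 min. ED50 by Litchfield–Wilcoxon log-probit.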

The test system of assay [2] is Rattus norvegicus. Kind of assay: Percentage of animals emitting >80% of lever presses in rats at 1.0 mg/kg dose. Format: functional. Summed up:
as §1

The test system of assay [3] is Rattus norvegicus. Nature of the assay: Percentage of animals failing to emit 50 lever presses within 15 min in rats at 2.0 mg/kg dose. The assay is classed as functional. Put shortly:
(§2)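 Two-lever drug discrimination in male Sprague–Dawley rats (200–220 g at start), trained against saline on LSD tartrate (0.08 mg/kg), DOI HCl (0.4 mg/kg) or LY293284 (0.025 mg/kg). FR50 food-pellet reinforcement, levers counterbalanced, 15-min sessions at 22–24 °C. %D is the share of tested rats not completing 50 lever presses within 15 min.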

Assay [4] addresses T1, 5-hydroxytryptamine receptor 1A (Rattus norvegicus, UniProt P19327).
T1 sequence (P19327 whole entry): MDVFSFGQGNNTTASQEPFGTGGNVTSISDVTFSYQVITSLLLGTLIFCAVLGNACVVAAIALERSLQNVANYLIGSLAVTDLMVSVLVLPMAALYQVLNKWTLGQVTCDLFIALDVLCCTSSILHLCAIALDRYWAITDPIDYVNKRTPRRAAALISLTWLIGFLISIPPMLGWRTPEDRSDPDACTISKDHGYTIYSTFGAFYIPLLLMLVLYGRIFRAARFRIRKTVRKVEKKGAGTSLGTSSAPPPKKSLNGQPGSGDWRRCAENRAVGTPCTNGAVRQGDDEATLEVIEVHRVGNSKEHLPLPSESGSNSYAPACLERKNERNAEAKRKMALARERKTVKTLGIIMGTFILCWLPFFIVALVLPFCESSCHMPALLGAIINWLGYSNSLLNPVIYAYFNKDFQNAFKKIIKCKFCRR
Nature of the assay: Compound was tested for the displacement of [3H]-8-OH- DPAT from rat brain 5-hydroxytryptamine 1A receptor. Put shortly:
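Pooled rat hippocampal membranes were preincubated at 37 °C. Buffer was 50 mM Tris HCl pH 7.4 with 0.5 mM Na2EDTA, 10 mM MgCl2, 0.1% Na ascorbate and pargyline. 200–400 μg protein was incubated with [3H]-8-OH-DPAT for 15 min at 37 °C, then GF/C filtered and scintillation counted. Nonspecific binding was defined with 10 μM 5-HT. Triplicate tubes.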

In assay [5] the test system is Rattus norvegicus. Nature of the assay: Drug Discrimination in […] trained rats at 1.0 mg/kg dose. The assay is classed as functional. Summed up: as §1
The test system of assay [6] is Rattus norvegicus. Kind of assay: Percentage of animals failing to emit 50 lever presses within 15 min in rats at 8.0 mg/kg dose. Format: functional. Summed up: as §2
Assay [7] has as its system Rattus norvegicus. Nature of the assay: Drug Discrimination in […] trained rats at 8.0 mg/kg dose. The assay is classed as functional. Put shortly:
as §1

In assay [8] the test system is Rattus norvegicus. Nature of the assay: Drug Discrimination in […] trained rats at 2.0 mg/kg dose. Format: functional. Put shortly:
as §1

Assay [9] relates to Rattus norvegicus. Kind of assay: Percentage of animals failing to emit 50 lever presses within 15 min in rats at 4.0 mg/kg dose. The assay is classed as functional. Put shortly: as §2
The test system of assay [10] is Rattus norvegicus. Nature of the assay: Drug Discrimination in […] trained rats at 4.0 mg/kg dose. The assay is classed as functional. Put shortly:
as §1

In assay [11] the test system is Rattus norvegicus. Kind of assay: Drug Discrimination in […] trained rats at 0.5 mg/kg dose. The assay is classed as functional. Summed up: as §1
In assay [12] the test system is Rattus norvegicus. Nature of the assay: Percentage of animals emitting >80% of lever presses in rats at 4.0 mg/kg dose. Format: functional. Summed up:
as §1

Assay [13] concerns Rattus norvegicus. Nature of the assay: Percentage of animals emitting >80% of lever presses in rats at 2.0 mg/kg dose. Format: functional. Put shortly:
as §1

The target of assay [14] is 5-hydroxytryptamine receptor 2A (Homo sapiens, UniProt P28223).
The test system of assay [15] is Rattus norvegicus. Kind of assay: Percentage of animals failing to emit 50 lever presses within 15 min in rats at 1.0 mg/kg dose. Format: functional. Put shortly:
as §2

The structures appear in SMILES notation.

Sequence of 5-hydroxytryptamine receptor 2A (P28223 whole entry): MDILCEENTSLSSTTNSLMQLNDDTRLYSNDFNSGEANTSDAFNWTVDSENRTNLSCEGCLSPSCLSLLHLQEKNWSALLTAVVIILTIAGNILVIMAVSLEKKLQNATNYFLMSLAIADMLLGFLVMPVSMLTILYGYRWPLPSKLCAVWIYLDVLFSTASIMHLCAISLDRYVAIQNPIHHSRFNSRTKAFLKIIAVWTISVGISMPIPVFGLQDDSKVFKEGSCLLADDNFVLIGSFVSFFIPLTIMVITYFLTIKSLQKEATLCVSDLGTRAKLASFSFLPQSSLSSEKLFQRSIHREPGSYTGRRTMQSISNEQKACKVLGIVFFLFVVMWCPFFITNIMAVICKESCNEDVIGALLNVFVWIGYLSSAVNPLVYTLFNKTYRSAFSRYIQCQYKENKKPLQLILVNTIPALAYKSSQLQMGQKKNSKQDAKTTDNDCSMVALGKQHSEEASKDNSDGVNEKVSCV

Turning to `CN(C)CCc1c[nH]c2ccccc12`, the SDL with Rattus norvegicus [1] stood at 83%; in the assay with Rattus norvegicus [2], 37%; in the assay on Rattus norvegicus [5] it was 20%; in the assay with Rattus norvegicus [7] it was 100%; with Rattus norvegicus [8] it was 37.5%; in the assay on Rattus norvegicus [10] it was 62.5%. Also, the figures for the SDL in the assay with Rattus norvegicus [11], in the assay on Rattus norvegicus [12] and with Rattus norvegicus [13] were 0%, 40% and 22%, respectively. The D in the assay on Rattus norvegicus [3] is on record as 18%; in the assay on Rattus norvegicus [5], 11%; in the assay on Rattus norvegicus [6], 37%; in the assay with Rattus norvegicus [7] it was 80%; in the assay on Rattus norvegicus [8], 20%; with Rattus norvegicus [9], 23%. In addition, the results for the D in the assay with Rattus norvegicus [10], in the assay on Rattus norvegicus [11] and in the assay with Rattus norvegicus [15] were 20%, 0% and 0%, respectively. Moreover, the Ki (as a rule, a dissociation constant, usually derived from enzyme kinetics or from competition with a known ligand) stood at 259 nM in assay [4] and 65 nM in assay [14].
